HKDC1 inh = HKDC1 (human) hexokinase inhibition; inhibition, % at 20 µM; hit rate 0.16% among 340,000; Q2TB90; recombinant HKDC1, G6PDH/diaphorase resazurin coupled fluorescence;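 active = inhibition above about 35% when tested at 20 µM, limit read from the data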;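 note: plate controls were DMSO wells with enzyme for no effect and DMSO wells lacking enzyme for full effect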
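Test system: HK5 enzyme. Quantity: 5 µg/mL HK5 final. Reagent: glucose and ATP substrates. Schedule: 90 min reaction incubation at room temperature, dark. Technique: resazurin-to-resorufin fluorescence via G6PDH and diaphorase coupling, 525/613 nm. Control set: DMSO wells with and without enzyme mix.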
PfGluPho inh = PfG6PD (Plasmodium falciparum) enzyme inhibition; PfGluPho enzyme, NADPH resazurin-diaphorase fluorescence; inhibition, % at 20 µM; hit rate 0.78% among 350,000;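 active = inhibition reaching at least a set limit at 20 µM in the primary screen, cut at about 59% in these data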;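 note: 0% = DMSO wells with substrate and 100% = DMSO wells lacking glucose-6-phosphate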
aDG glyco act = alpha-DG glycosylation activation | Pro5-aDG cells, alpha-DG glycosylation AlphaScreen (IIH6); 0% Pro5, 100% B10-LARGE cell signal | hit rate 0.22% among 360,000 | activation, % at 10 µM | AID 624168;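 active = activation of at least 8% versus controls, or a plate z-score of at least 8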;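 note: Pro5 are CHO cells carrying HIG-tagged alpha-DG that lacks glycosylation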
Cardio protect = modulators protecting cardiomyocytes from myocardial damage; H9c2 cardiomyocytes, H2O2 injury protection, ATPLite, 2 h; protection from H2O2 cell death, % at 20 µM; hit rate 0.63% among 360,000; AID 588492;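 active = compounds giving at least 50% protection of heart cells from peroxide-induced death in the single-dose screen, raw or plate-pattern-corrected value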;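 note: 0% = DMSO wells with peroxide and 100% = DMSO wells without peroxide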
UCH37 DUB inh = inhibitors of human deubiquitinating enzyme UCH37; hit rate 0.33% among 330,000; purified proteasome/UCH37, Ub-AMC cleavage fluorescence; inhibition, % (concentration not given with the values);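 active = mean inhibition over replicate wells above about 20%, limit read from the data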;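 note: 0% = compound-free wells with enzyme and 100% = wells lacking proteasome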
Target sequence (Q9Y5K5 whole entry, looked up): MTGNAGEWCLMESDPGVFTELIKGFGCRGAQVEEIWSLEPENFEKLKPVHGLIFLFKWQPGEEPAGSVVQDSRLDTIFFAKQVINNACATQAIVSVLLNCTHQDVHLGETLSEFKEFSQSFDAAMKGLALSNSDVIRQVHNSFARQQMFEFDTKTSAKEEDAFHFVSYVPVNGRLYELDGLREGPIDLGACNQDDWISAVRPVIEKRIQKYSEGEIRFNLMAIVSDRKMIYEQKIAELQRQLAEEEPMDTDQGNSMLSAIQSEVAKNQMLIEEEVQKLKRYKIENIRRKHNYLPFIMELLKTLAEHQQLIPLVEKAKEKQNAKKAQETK
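system = Proteasome-associated human UCH37 deubiquitinase | amount = 0.15 nM proteasome as dispensed | medium = pH 7.4 Tris-HCl (50 mM) with ovalbumin, ATP-MgCl2, DTT | incubation = 30 min preincubation with enzyme, 25 min cleavage at room temperature | detection = AMC fluorescence 355/460 nm | read-out basis = percent inhibition | controls = no-proteasome and no-compound wells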
B2AR ag = agonists of human beta-2 adrenergic receptor inducing internalization; response, % (no concentration beside the values); hit rate 0.43% among 340,000; Am2.2-beta2AR cells, FAP receptor internalization, flow cytometry; P07550;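 active = response above a set limit, near 3 SD of response in nonfluorescent compounds, cut at about 42% in these data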
Target sequence (P07550 whole entry, looked up): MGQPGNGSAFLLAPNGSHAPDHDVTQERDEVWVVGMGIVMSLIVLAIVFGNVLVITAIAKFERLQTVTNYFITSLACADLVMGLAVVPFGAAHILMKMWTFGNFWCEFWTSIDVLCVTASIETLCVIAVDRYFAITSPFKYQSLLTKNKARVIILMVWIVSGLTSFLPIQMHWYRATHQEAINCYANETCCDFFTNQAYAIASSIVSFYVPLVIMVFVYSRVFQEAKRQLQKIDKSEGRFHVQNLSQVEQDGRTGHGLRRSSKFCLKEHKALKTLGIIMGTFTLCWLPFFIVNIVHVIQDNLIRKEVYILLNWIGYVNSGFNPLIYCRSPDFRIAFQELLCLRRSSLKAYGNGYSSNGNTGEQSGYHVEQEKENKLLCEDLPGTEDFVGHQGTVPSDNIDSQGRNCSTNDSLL
* marks the source's active call; other numbers are inactive results; nt = no result shown. This is a sample that favours compounds with a hit; in the whole collection about 2.1% have one here.

SMILES | HKDC1 inh | PfGluPho inh | aDG glyco act | Cardio protect | UCH37 DUB inh | B2AR ag
COc1cccc(C(=O)Nc2nnc(Cc3ccc(OC)c(OC)c3)s2)c1 | -5.7 | 13.0 | -0.2 | -5.2 | 6.4 | 0.9
CCn1ncc2c1C(=O)NC1c3ccccc3C(=O)N21 (stereo not given) | -5.3 | -4.8 | 0.2 | 59.1* | 3.4 | -4.0
COc1ccc(Nc2nc(C(=O)N3CCc4ccccc4C3)cs2)cc1 | -2.2 | 8.3 | 0.4 | 1.0 | 3.5 | -1.4
CC1(OC(=O)CCc2ccccc2)C(=O)C=C2C=C(c3ccc(C#N)cc3)N(CCN3CCOCC3)C=C2C1=O (stereo not given) | 21.0 | 35.1 | 0.0 | -6.3 | 0.8 | -1.9
O=C1[C@H]2[C@@H](c3ccccc3)N[C@]3(CCCN(Cc4ccc(C(F)(F)F)cc4)C3=O)[C@H]2C(=O)N1Cc1ccccc1 | nt | 23.1 | -0.1 | 24.6 | nt | nt
O=C(NN=Cc1cccc2ccccc12)c1cccs1 | nt | nt | nt | nt | 1.0 | nt
CC(=NNC(=S)NCc1ccccc1)c1ccc(Cl)s1 | nt | nt | nt | nt | 5.4 | nt
Cc1ccc(S(=O)(=O)NN=Cc2ccccc2F)cc1[N+](=O)[O-] | nt | nt | nt | nt | 3.7 | nt
O=C(NN=Cc1c(F)c(F)c(F)c(F)c1F)c1cc(-c2ccccc2)nc2ccccc12 | nt | nt | nt | nt | 5.0 | nt
O=[N+]([O-])c1ccc(Sc2cccc[n+]2[O-])c2nonc12 | 15.0 | 115.0* | -0.1 | -18.1 | 15.5 | 8.0
COc1ccc(/C=C/c2ccc3cccc(O)c3n2)cc1Br | 3.9 | -9.0 | 0.0 | 62.0* | -1.3 | 5.5
COc1ccc(OCC(=O)NN=Cc2cccc3cccnc23)cc1 | nt | nt | nt | nt | 7.2 | nt
CC(C)c1ccc(S(=O)(=O)N2CCN(C(=O)CCc3nc4ccccc4c(=O)[nH]3)CC2)cc1 | nt | 3.4 | 0.8 | 43.5 | nt | nt
N#C/C(=C\c1ccc(O)c(O)c1)C(=O)N1CCc2ccccc21 | -4.0 | -23.4 | -0.1 | 77.4* | 0.4 | -3.0
CCCC(C(=O)O)N1C(=O)/C(=C/c2cccn2C)SC1=S (stereo not given) | -5.4 | 2.2 | -0.4 | -0.8 | 22.5* | 4.9
CCCC(=O)N(c1ccc2oc(=O)sc2c1)S(=O)(=O)c1ccccc1 | -25.5 | -0.8 | -0.3 | 56.5* | 0.4 | -4.0
CCOC(=O)c1nc(Nc2ccc(C(C)=O)cc2)c2ccccc2n1 | -5.4 | 17.5 | 0.0 | 82.3* | -12.0 | -3.5
CC(/C=C/c1ccc2c(c1)OCO2)=NNC(=O)C(O)c1ccccc1 (stereo not given) | nt | nt | nt | nt | 0.7 | nt
Cc1[nH][nH]c(=O)c1C(c1ccc(-c2ccccc2C(=O)O)o1)c1c(C)[nH][nH]c1=O | -2.1 | 27.0 | -0.1 | -6.9 | 24.0* | -3.1
Cc1ccc(-c2ccc(C=Nn3cnnc3)o2)cc1Cl | nt | nt | nt | nt | -20.0 | nt
O=C1/C(=C/C=C/c2ccco2)SC(=S)N1c1ccc(O)cc1 | 6.3 | 31.5 | 0.1 | -1.1 | 4.9 | 22.4
COc1ccc(NS(=O)(=O)c2ccc3c(c2)CCCN3C(C)=O)cc1 | -3.2 | -24.2 | 0.3 | -4.1 | 1.0 | 1.6
COc1ccc(CNC(=S)NN=Cc2ccncc2)cc1 | nt | nt | nt | nt | 34.0* | nt
CN(C)c1ccc(-c2noc(C3CCN(S(=O)(=O)c4ccc(C(=O)O)cc4)CC3)n2)cc1 | 9.6 | 1.4 | 0.1 | 2.7 | 1.2 | 2.4
CCOC(=O)c1cccc(Nc2nc(-c3cccnc3)nc3ccccc23)c1 | 1.8 | 15.3 | -0.6 | 54.7* | -38.6 | -3.3
SMILES | HKDC1 inh | PfGluPho inh | aDG glyco act | Cardio protect | UCH37 DUB inh | B2AR ag
CC(C)c1c(C(=O)NN=Cc2ccco2)nnn1-c1nonc1N | nt | nt | nt | nt | 3.9 | nt
O=C(Cn1cc(/C=C\[N+](=O)[O-])c2ccccc21)Nc1ccccc1 | 13.0 | -3.0 | -0.3 | 3.5 | 2.4 | 83.8*
O=C1CCC(C(=O)Nc2cccc(S(=O)(=O)Nc3ccccc3F)c2)=NN1 | -37.3 | 92.2* | 0.1 | -1.1 | 0.3 | -1.4
O=C(CN(CCc1ccccc1)S(=O)(=O)c1ccc(Cl)cc1)NN=Cc1ccc2c(c1)OCO2 | nt | nt | nt | nt | 3.0 | nt
O=C(NC1CCCCC1)C(c1cccs1)N(C(=O)c1ccccn1)c1ccccc1 (stereo not given) | -8.0 | 7.3 | -0.2 | 1.0 | 3.4 | -2.3
O=C(NN=Cc1ccc([N+](=O)[O-])cc1)c1cc(-c2ccc3c(c2)OCO3)n[nH]1 | nt | nt | nt | nt | 7.0 | nt
Cc1ccc(S(=O)(=O)N2CCN(C(=O)CCc3nc4ccccc4c(=O)[nH]3)CC2)c(C)c1 | 10.7 | 3.7 | -0.2 | 72.0* | 3.0 | -4.7
CN1CCN(C(=O)CCc2nc3ccccc3c(=O)[nH]2)CC1 | -6.2 | 7.3 | -0.4 | 34.5 | 1.6 | 0.7
COC(=O)c1cc2ccc(OC)cc2c2cc(OC)c(OC)cc12 | 9.7 | 1.9 | -0.4 | 55.1* | -49.7 | 14.2
CCCCOc1ncnc2c1[nH]c1ccc(F)cc12 | 1.8 | -6.2 | 6.5* | -15.3 | -23.8 | 1.7
Cn1c2ccccc2c(=O)c2ccc(C#CC3(N)CCCCC3)cc21 | 10.4 | 19.9 | 0.2 | -10.0 | 2.8 | 9.0
O=C(O)CCC(=NNC(=O)CNC(=O)c1ccc(F)cc1)c1ccccc1 | nt | nt | nt | nt | 4.9 | nt
O=C(c1ccccc1)c1ccc2nc(N3CCN(C(=O)c4ccco4)CC3)c3nncn3c2c1 | 6.4 | 49.8 | 0.1 | 83.6* | 3.0 | -3.8
Oc1ccc(/C=N/Nc2nc(N3CCCC3)nc(N3CCCC3)n2)cc1O | 0.7 | 21.4 | -0.4 | 75.9* | nt | -15.2
COc1ccc(C(=O)COc2ccc3ccc(=O)oc3c2)c(OC)c1 | -8.3 | 39.8 | 0.3 | 17.8 | -93.0 | 51.2*
CCN(N=Cc1cccs1)c1cc(=O)n(C)c(=O)[nH]1 | nt | nt | nt | nt | 18.2 | nt
Cc1ccc(C(=O)NN=Cc2ccc(-c3ccccc3[N+](=O)[O-])o2)cn1 | nt | nt | nt | nt | 12.1 | nt
COc1cc(C=NNC(=O)c2ccncc2)ccc1OC(=O)c1ccco1 | nt | nt | nt | nt | 5.2 | nt
O=C(NN=C/C(Cl)=C/c1ccccc1)c1ccco1 | nt | nt | nt | nt | 12.3 | nt
Cc1ccc2c(c1)nc1c3ccccc3nc(-c3ccccc3N)n21 | nt | 41.6 | -0.1 | 58.4* | nt | nt
CC(=O)NS(=O)(=O)c1ccc(Nc2ccc([N+](=O)[O-])c3nonc23)cc1 | 27.0 | -18.6 | 0.5 | -3.5 | 25.0* | 4.3
Brc1ccc(CSc2ccc3nnc(-c4cccnc4)n3n2)cc1 | 11.1 | -8.3 | -0.1 | 67.7* | -2.4 | 15.8
CCOc1cc(/C=C\[N+](=O)[O-])ccc1OCC(=O)N1CCOCC1 | 2.5 | 8.6 | 0.1 | -17.6 | 1.3 | 67.3*
Cc1ccc(S(=O)(=O)NN=Cc2ccc(OCC(=O)NC(C)C)cc2)cc1 | nt | nt | nt | nt | 28.0* | nt
